One series relates to Staphylococcus aureus. Put plainly: microbe, parasite or virus in culture. Particulars: ATCC 25923, 18 h.
Series [1] deals with Pseudomonas aeruginosa. Put plainly: Antibacterial activity against clinical isolate polymyxin resistant Pseudomonas aeruginosa FADDI-PA070 after 18 hrs by 2 fold serial dilution method. Particulars: FADDI-PA070, 18 h. The class given is functional. Summed up:
(§1)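 Polymyxin-resistant clinical isolates were grown overnight at 37 °C in NB or MHB with shaking, diluted 50-fold in MHB and grown 1.5–3 h to mid-log phase. The inoculum was 5×10^5 CFU/mL. Compounds were 2-fold broth serial dilutions, final 32 to 0.015 μg/mL; the polymyxin controls ran 128–0.06 μg/mL. The MIC was the lowest concentration with no visible growth after 18 h at 37 °C.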

In series [2] the test system is Pseudomonas aeruginosa. Put plainly: Antibacterial activity against clinical isolate polymyxin resistant Pseudomonas aeruginosa PA9704 after 18 hrs by 2 fold serial dilution method. The class given is functional. Particulars: PA9704, 18 h. A digest of the protocol: as §1
In another series the test system is Escherichia coli. Put plainly: Antibacterial activity against Escherichia coli ATCC 25922 after 18 hrs by 2 fold serial dilution method. The class given is functional. Particulars: ATCC 25922, 18 h. Summed up:
(§2)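 Overnight cultures in nutrient or Mueller Hinton broth at 37 °C with shaking, diluted 50-fold into fresh MHB and grown 1.5–3 h to mid-log. Inoculum 5×10^5 CFU/mL in 2-fold serial dilutions, final range 32 to 0.015 μg/mL. MIC read visually after 18 h at 37 °C as the lowest concentration with no visible growth.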

Series [3] can be described thus: Cytotoxicity against human HepG2 cells after 24 hrs by resazurin assay. The class given is cell-based. Particulars: HepG2 cells. (In general: Alamar Blue is a resazurin reagent that responds to reducing activity.)
The test system of series [4] is Pseudomonas aeruginosa. Kind of series: Antibacterial activity against Pseudomonas aeruginosa ATCC 27853 after 18 hrs by 2 fold serial dilution method. Particulars: ATCC 27853, 18 h. The class given is functional. A digest of the protocol: as §2
Series [5] has as its system Acinetobacter baumannii. Kind of series: Antibacterial activity against clinical isolate carbapenem and polymyxin resistant Acinetobacter baumannii Ptyela 100734512:2 after 18 hrs by 2 fold serial dilution method. Particulars: Ptyela 100734512:2, 18 h. The series is classed as functional. A digest of the protocol: as §1
The subject of series [6] is Klebsiella pneumoniae. Kind of series: Antibacterial activity against Klebsiella pneumoniae ATCC BAA-2146 expressing NDM-1 after 18 hrs by 2 fold serial dilution method. The series is classed as functional. Particulars: ATCC BAA-2146, 18 h. A digest of the protocol:
(§3)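 Overnight cultures at 37 °C in nutrient or Mueller Hinton broth with shaking were diluted 50-fold in MHB and grown 1.5–3 h to mid-log phase. The inoculum was 5×10^5 CFU/mL in MHB. Compounds were 2-fold serially diluted, final 32 to 0.015 μg/mL. After 18 h at 37 °C, the MIC was read visually as the lowest concentration with no visible growth.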

Series [7] relates to Klebsiella pneumoniae. Kind of series: Antibacterial activity against multidrug resistant Klebsiella pneumoniae ATCC 700603 after 18 hrs by 2 fold serial dilution method. The class given is functional. The following applies: Klebsiella pneumoniae, 700603, 18 h. A digest of the protocol:
as §3

The subject of series [8] is Klebsiella pneumoniae. Put plainly: Antibacterial activity against clinical isolate carbapenem and polymyxin resistant Klebsiella pneumoniae 138-16357-20362 after 18 hrs by 2 fold serial dilution method. Particulars: 138-16357-20362, 18 h. The class given is functional. Summed up: as §1
The test system of series [9] is Acinetobacter baumannii. Put plainly: Antibacterial activity against Acinetobacter baumannii ATCC 19606 after 18 hrs by 2 fold serial dilution method. The series is classed as functional. Particulars: ATCC 19606, 18 h. Summed up: as §2
The subject of series [10] is Klebsiella pneumoniae. Put plainly: Antibacterial activity against Klebsiella pneumoniae ATCC 13883 after 18 hrs by 2 fold serial dilution method. Particulars: ATCC 13883, 18 h. The series is classed as functional. Summed up: as §2
The test system of series [11] is Klebsiella pneumoniae. Put plainly: Antibacterial activity against clinical isolate carbapenem and polymyxin resistant Klebsiella pneumoniae Koprana 100650661:1 after 18 hrs by 2 fold serial dilution method. The series is classed as functional. The following applies: Koprana 100650661:1, 18 h. Summed up: as §1

≈ marks a conversion by molar mass, not a printed value. Numbered stars: 1 amine (or outer) side, 2 acyl side, 3 side chain; on linkers, the order of the positions; unused ones are H or OH. Bridge positions count the residues as written; N and C are the ends. Square brackets hold non-standard residues; d marks the D form. Peptide text beside a SMILES is read from it. * marks the point of attachment. dBip = N[C@H](Cc1ccc(-c2ccccc2)cc1)C(=O)O; NH(2-ClPh) = Clc1ccccc1N*; dDab = NCC[C@@H](N)C(=O)O; Octanoyl = CCCCCCCC(=O)*; Dab = NCC[C@H](N)C(=O)O; CO = O=C([*:1])[*:2]

For the compound `CCCCCCCC(=O)N[C@@H](CCN)C(=O)N[C@H](C(=O)N[C@@H](CCN)C(=O)N[C@H]1CCNC(=O)[C@H]([C@@H](C)O)NC(=O)[C@H](CCN)NC(=O)[C@H](CCN)NC(=O)[C@H](CC(C)C)NC(=O)[C@@H](Cc2ccc(-c3ccccc3)cc2)NC(=O)[C@H](CCN)NC1=O)[C@@H](C)O` (Octanoyl-[Dab]T[Dab][Dab][Dab][dBip]L[Dab][Dab]T; lactam 4-C), the MIC came to 8 µg/mL (≈ 6.32 µM) in the series with Staphylococcus aureus; 16 µg/mL (≈ 12.6 µM) in the series with Pseudomonas aeruginosa [1]; 16 µg/mL (≈ 12.6 µM) in the series with Pseudomonas aeruginosa [2]; 1 µg/mL (≈ 0.79 µM) in the series on Escherichia coli; 1 µg/mL (≈ 0.79 µM) in the series with Pseudomonas aeruginosa [4]; 8 µg/mL (≈ 6.32 µM) with Acinetobacter baumannii [5]. The MIC against Klebsiella pneumoniae [6] is 1 µg/mL (≈ 0.79 µM); in the series on Klebsiella pneumoniae [7] it was 2 µg/mL (≈ 1.58 µM); in the series with Klebsiella pneumoniae [8] it was 32 µg/mL (≈ 25.3 µM); in the series on Acinetobacter baumannii [9] it was 0.5 µg/mL (≈ 0.395 µM); against Klebsiella pneumoniae [10] it was 4 µg/mL (≈ 3.16 µM); against Klebsiella pneumoniae [11], 32 µg/mL (≈ 25.3 µM). For the same compound, the CC50 – broadly, the concentration at which the toxic effect on the cells reaches its halfway point – at 24 h in series [3] was 119 µM.
`CCCCCCCC(=O)N[C@@H](CCN)C(=O)N[C@H](C(=O)N[C@@H](CCN)C(=O)N[C@H]1CCNC(=O)[C@H]([C@@H](C)O)NC(=O)[C@H](CCN)NC(=O)[C@H](CCN)NC(=O)[C@H](CC(C)C)NC(=O)[C@@H](Cc2ccccc2)NC(=O)[C@H](CCNC(=O)[C@@H](N)CCCNC(=N)N)NC1=O)[C@@H](C)O` (Octanoyl-[Dab]T[Dab][Dab][Dab](Arg)[dF]L[Dab][Dab]T; lactam 4-C): the MIC in the series on Staphylococcus aureus was greater than 32 µg/mL; in the series with Pseudomonas aeruginosa [1], greater than 32 µg/mL; in the series on Pseudomonas aeruginosa [2] it was greater than 32 µg/mL; with Escherichia coli, 32 µg/mL (≈ 23.8 µM); in the series with Pseudomonas aeruginosa [4] it was 32 µg/mL (≈ 23.8 µM); against Acinetobacter baumannii [5], greater than 32 µg/mL. Further, the MIC is 16 µg/mL (≈ 11.9 µM) against Klebsiella pneumoniae [6]; 16 µg/mL (≈ 11.9 µM) with Klebsiella pneumoniae [7]; greater than 32 µg/mL against Klebsiella pneumoniae [8]; 32 µg/mL (≈ 23.8 µM) in the series on Acinetobacter baumannii [9]; 32 µg/mL (≈ 23.8 µM) against Klebsiella pneumoniae [10]; greater than 32 µg/mL against Klebsiella pneumoniae [11]. Further, in [3], the half-maximal cytotoxic concentration (CC50) at 24 h was greater than 300 µM.
For the compound `CCCCCCCC(=O)N[C@@H](CCN)C(=O)N[C@H](C(=O)N[C@H](CCN)C(=O)N[C@H]1CCNC(=O)[C@H]([C@@H](C)O)NC(=O)[C@H](CCN)NC(=O)[C@H](CCN)NC(=O)[C@H](CC(C)C)NC(=O)[C@@H](Cc2ccccc2)NC(=O)[C@H](CCN)NC1=O)[C@@H](C)O` (Octanoyl-[Dab]T[dDab][Dab][Dab][dF]L[Dab][Dab]T; lactam 4-C), the MIC in the series on Staphylococcus aureus is greater than 32 µg/mL; against Pseudomonas aeruginosa [1], greater than 32 µg/mL; against Pseudomonas aeruginosa [2], 32 µg/mL (≈ 26.9 µM); in the series on Escherichia coli, 4 µg/mL (≈ 3.36 µM); with Pseudomonas aeruginosa [4], 2 µg/mL (≈ 1.68 µM); against Acinetobacter baumannii [5], greater than 32 µg/mL. The MIC in the series with Klebsiella pneumoniae [6] is 4 µg/mL (≈ 3.36 µM); against Klebsiella pneumoniae [7], 1 µg/mL (≈ 0.841 µM); with Klebsiella pneumoniae [8], greater than 32 µg/mL; with Acinetobacter baumannii [9] it was 1 µg/mL (≈ 0.841 µM); against Klebsiella pneumoniae [10], 0.5 µg/mL (≈ 0.42 µM); in the series on Klebsiella pneumoniae [11] it was greater than 32 µg/mL. The same compound yielded a CC50 at 24 h in series [3] greater than 300 µM.
In the case of `CC(C)C[C@@H]1NC(=O)[C@@H](Cc2ccccc2)NC(=O)[C@H](CCN)NC(=O)[C@@H](NC(=O)[C@@H](CO)NC(=O)[C@@H](NC(=O)[C@H](CCN)NC(=O)Nc2ccccc2Cl)[C@@H](C)O)CCNC(=O)[C@H]([C@@H](C)O)NC(=O)[C@H](CCN)NC(=O)[C@H](CCN)NC1=O` ({NH(2-ClPh)-CO}-[Dab]T[dS][Dab][Dab][dF]L[Dab][Dab]T; lactam 4-C), the MIC is greater than 32 µg/mL with Staphylococcus aureus; greater than 32 µg/mL in the series on Pseudomonas aeruginosa [1]; greater than 32 µg/mL against Pseudomonas aeruginosa [2]; 32 µg/mL (≈ 26.6 µM) against Escherichia coli; 8 µg/mL (≈ 6.65 µM) in the series with Pseudomonas aeruginosa [4]; greater than 32 µg/mL against Acinetobacter baumannii [5]. The MIC was greater than 32 µg/mL against Klebsiella pneumoniae [6]; 16 µg/mL (≈ 13.3 µM) against Klebsiella pneumoniae [7]; greater than 32 µg/mL against Klebsiella pneumoniae [8]; greater than 32 µg/mL in the series on Acinetobacter baumannii [9]; 32 µg/mL (≈ 26.6 µM) against Klebsiella pneumoniae [10]; greater than 32 µg/mL with Klebsiella pneumoniae [11]. For the same compound, the CC50 at 24 h in series [3] is greater than 300 µM.
